Our source for the Activity, inhibition and IC50 values is ChEMBL document CHEMBL3414434, “Exploring the chemical space of ureidothiophene-2-carboxylic acids as inhibitors of the quorum sensing enzyme PqsD from Pseudomonas aeruginosa” (Eur J Med Chem, 2015).

The source made the active and inactive calls. The rule behind the calls is not given here. Starred links: 1 amine or outer side, 2 acyl side, 3 side chain; linkers in the order of their positions; H or OH if unused. Non-standard residues stand in square brackets, D forms with d. Residues, ends and D or L forms follow the SMILES beside them. *: point of attachment. X1 = COc1ccc(-c2cc(N*)c(C(=O)O)s2)cc1; AEEA = NCCOCCOCC(=O)O; CO = O=C([*:1])[*:2]

One experiment has as its system Pseudomonas aeruginosa. In words: Binding affinity to recombinant His6-tagged Pseudomonas aeruginosa PqsD/anthraniloyl-CoA complex at 25 to 100 uM by surface plasmon resonance analysis. In outline:
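His6-PqsD on an SPR sensor chip. Running buffer was HEPES pH 7.4, 150 mM NaCl, 5% DMSO, 0.05% polysorbate 20. ACoA (100 µM) was injected for about 40 min to saturate the binding site, then flushed at higher flow for 30 min. Compounds were injected in sequence and equilibrium responses compared with untreated PqsD. Run in duplicate.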
For the molecule `O=C(Nc1cc(-c2ccc(-c3ccc(CO)cc3)cc2)sc1C(=O)O)N[C@@H](Cc1ccccc1)C(=O)O`, the outcome was Active.

The subject of another experiment is Pseudomonas aeruginosa PA14. In words: Inhibition of PqsD in Pseudomonas aeruginosa PA14 assessed as reduction of HHQ level at 250 uM after 16 hrs by UHPLC-MS/MS analysis relative to control.
Turning to `COc1ccc(-c2cc(NC(=O)N[C@@H](Cc3ccccc3)C(=O)SCCNC(C)=O)c(C(=O)O)s2)cc1`, the inhibition result is “inactive”.
Still for that read-out and setting: the result for `COc1ccc(-c2cc(NC(=O)N[C@@H](Cc3c[nH]cn3)C(=O)O)c(C(=O)O)s2)cc1` reads 16%.
Take `CC[C@H](C)[C@H](NC(=O)[C@H](CCCNC(=N)N)NC(=O)[C@H](CCCNC(=N)N)NC(=O)[C@H](Cc1ccccc1)NC(=O)[C@H](CC(C)C)NC(=O)[C@H](CCCNC(=N)N)NC(=O)[C@H](CCCNC(=N)N)NC(=O)COCCOCCNC(=O)[C@H](Cc1ccccc1)NC(=O)Nc1cc(-c2ccc(OC)cc2)sc1C(=O)O)C(=O)N[C@@H](CC(C)C)C(=O)N[C@@H](CCCNC(=N)N)C(=O)N[C@@H](Cc1c[nH]c2ccccc12)C(=O)N[C@@H](CC(C)C)C(=O)O` ({X1-CO}-F[AEEA]RRLFRRILRWL-OH): the inhibition entry was “inactive”.

In another experiment the target is T1, 2-heptyl-4(1H)-quinolone synthase PqsD (Pseudomonas aeruginosa) (UniProt A0A0C7ACN7).
T1 sequence (whole entry): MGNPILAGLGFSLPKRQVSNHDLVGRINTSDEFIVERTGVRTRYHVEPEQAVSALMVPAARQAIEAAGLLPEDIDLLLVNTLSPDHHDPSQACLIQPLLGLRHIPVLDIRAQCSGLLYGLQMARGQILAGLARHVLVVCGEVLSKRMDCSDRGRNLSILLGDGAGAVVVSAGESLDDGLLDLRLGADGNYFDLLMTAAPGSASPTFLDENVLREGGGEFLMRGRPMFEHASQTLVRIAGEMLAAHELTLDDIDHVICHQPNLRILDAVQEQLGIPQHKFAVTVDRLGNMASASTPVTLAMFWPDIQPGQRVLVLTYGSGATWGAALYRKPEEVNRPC
The experiment in a line: (§1) Inhibition of recombinant His6-tagged Pseudomonas aeruginosa PqsD expressed in Escherichia coli BL21 (deltaDE3) using anthraniloyl-CoA/beta-ketodecanoic acid as substrate assessed as HHQ formation preincubated for 10 mins followed by substrate addition by HPLC/MS-MS analysis. In outline: (§2)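 His6-PqsD was expressed in E. coli BL21(DE3) (IPTG, 16 °C, 16 h) and purified by single-step affinity. Assay buffer was 0.05 M MOPS pH 7.0 with 0.005% Triton X-100, plus 0.1 µM enzyme and inhibitor (0.5% DMSO final). After 10 min preincubation at 37 °C, anthraniloyl-CoA was added; β-ketodecanoic acid was the second substrate. HHQ was measured by HPLC-MS against DMSO controls set to 100%.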
As to `CC[C@H](C)[C@H](NC(=O)[C@H](CCCNC(=N)N)NC(=O)[C@H](CCCNC(=N)N)NC(=O)[C@H](Cc1ccccc1)NC(=O)[C@H](CC(C)C)NC(=O)[C@H](CCCNC(=N)N)NC(=O)[C@H](CCCNC(=N)N)NC(=O)COCCOCCNC(=O)[C@H](Cc1ccccc1)NC(=O)Nc1cc(-c2ccc(OC)cc2)sc1C(=O)O)C(=O)N[C@@H](CC(C)C)C(=O)N[C@@H](CCCNC(=N)N)C(=O)N[C@@H](Cc1c[nH]c2ccccc12)C(=O)N[C@@H](CC(C)C)C(=O)O` ({X1-CO}-F[AEEA]RRLFRRILRWL-OH), the inhibition result is “Active”.

The target in a further experiment is T2, 2-heptyl-4(1H)-quinolone synthase PqsD (Pseudomonas aeruginosa, UniProt A0A0C7ACN7).
T2 sequence (A0A0C7ACN7 whole entry): T1 sequence (whole entry)
Described as §1. The method in brief: as §2
For the molecule `COc1ccc(-c2cc(NC(=O)N[C@@H](Cc3ccccc3)C(=O)SCCNC(C)=O)c(C(=O)O)s2)cc1`, the 50% inhibitory concentration (IC50) was determined as 32 µM.
Regarding `COc1ccc(-c2cc(NC(=O)N[C@@H](Cc3ccc(Cl)cc3)C(=O)O)c(C(=O)O)s2)cc1`, the IC50 stood at 13.8 µM.
Still for that read-out and setting: the result for `COc1ccc(-c2cc(NC(=O)N[C@@H](CCC(=O)O)C(=O)O)c(C(=O)O)s2)cc1` reads 30.3 µM.
Still for that read-out and setting: the result for `COc1ccc(-c2cc(NC(=O)N[C@@H](Cc3c[nH]c4ccccc34)C(=O)O)c(C(=O)O)s2)cc1` reads 5 µM; that for `COc1ccc(-c2cc(NC(=O)N[C@@H](CCc3ccccc3)C(=O)O)c(C(=O)O)s2)cc1`, 33.7 µM.
In the case of `O=C(Nc1cc(-c2ccc(O)cc2)sc1C(=O)O)N[C@@H](Cc1ccccc1)C(=O)O`, the IC50 was found to be 21.6 µM.
Take `COc1ccc(-c2cc(NC(=O)N[C@@H](Cc3ccc(O)cc3)C(=O)O)c(C(=O)O)s2)cc1`: the IC50 stood at 29 µM.
With `COc1ccc(-c2cc(NC(=O)NCC(=O)O)c(C(=O)O)s2)cc1`, the IC50 was determined as 7 µM.
In the case of `COc1ccc(-c2cc(NC(=O)N[C@@H](Cc3ccccc3)C(=O)O)c(C(=O)O)s2)cc1`, the IC50 is 0.5 µM.
As for `O=C(Nc1cc(-c2cccc(-c3ccc(CO)cc3)c2)sc1C(=O)O)N[C@@H](Cc1ccccc1)C(=O)O`, the 50% inhibitory concentration (IC50) was determined as 19.4 µM.
`COc1ccc(-c2cc(NC(=O)N[C@@H](Cc3ccccc3)C(=O)O)cs2)cc1`: the concentration for half-maximal inhibition (IC50) was found to be 11.5 µM.
Take `COc1ccc(-c2cc(NC(=O)N[C@H](C(=O)O)C(C)C)c(C(=O)O)s2)cc1`: the IC50 worked out at 31.9 µM.
Consider `O=C(Nc1cc(-c2ccccc2)sc1C(=O)O)N[C@@H](Cc1ccccc1)C(=O)O`, for which the IC50 worked out at 3.8 µM.
For `O=C(Nc1cc(-c2ccc(-c3ccc(C(O)c4ccccc4[N+](=O)[O-])cc3)cc2)sc1C(=O)O)N[C@@H](Cc1ccccc1)C(=O)O` (stereo not given in full), the IC50 was determined as 0.36 µM.
On to `COc1ccc(-c2cc(NC(=O)N[C@@H](CO)C(=O)O)c(C(=O)O)s2)cc1`, for which the concentration for half-maximal inhibition (IC50) amounted to 19 µM.
With `O=C(Nc1cc(-c2ccc(-c3ccc(CO)cc3)cc2)sc1C(=O)O)N[C@@H](Cc1ccccc1)C(=O)O`, the IC50 was found to be 0.14 µM.
Take `COc1ccc(-c2cc(NC(=O)N[C@@H](CC(N)=O)C(=O)O)c(C(=O)O)s2)cc1`: the 50% inhibitory concentration (IC50) was determined as 13.2 µM.
The same measure, in the same setting: the result for `COc1ccc(-c2cc(NC(=O)NCP(=O)(O)O)c(C(=O)O)s2)cc1` reads 7 µM; that for `O=C(Nc1cc(-c2cccc(-c3ccccc3)c2)sc1C(=O)O)N[C@@H](Cc1ccccc1)C(=O)O`, 6.2 µM; that for `O=C(Nc1cc(-c2ccc(-c3ccccc3)cc2)sc1C(=O)O)N[C@@H](Cc1ccccc1)C(=O)O`, 2.7 µM.
With `O=[N+]([O-])c1ccccc1C(O)c1ccccc1` (stereo not given), the concentration for half-maximal inhibition (IC50) worked out at 1 µM.
As for `COc1ccc(-c2cc(NC(=O)N[C@@H](Cc3ccccc3)C(=O)O)c(C(=O)O)s2)c(C)c1`, the IC50 came out at 7.5 µM.
Turning to `O=[N+]([O-])c1ccccc1CO`, the IC50 was found to be 2 µM.

The target of a further experiment is T1, 2-heptyl-4(1H)-quinolone synthase PqsD (Pseudomonas aeruginosa). In words: Inhibition of recombinant His6-tagged Pseudomonas aeruginosa PqsD expressed in Escherichia coli BL21 (deltaDE3) using anthraniloyl-CoA/beta-ketodecanoic acid as substrate assessed as HHQ formation at 50 uM preincubated for 10 mins followed by substrate addition by HPLC/MS-MS analysis relative to control. The method in brief: as §2
`O=C(Nc1ccsc1C(=O)O)N[C@@H](Cc1ccccc1)C(=O)O`: the inhibition entry is “inactive”.
As for `COc1ccc(-c2cc(NC(=O)N[C@@H](Cc3c[nH]cn3)C(=O)O)c(C(=O)O)s2)cc1`, the inhibition is 40%.
